One test deals with Human alphaherpesvirus 1. The experiment in a line: Antiviral activity against herpes simplex virus type 1(HSV-1) ELISA method. It is filed as functional, organism-based. A general note: An ELISA detects its analyte on a solid surface through an enzyme-linked reagent.
Test [1] deals with Human betaherpesvirus 5. The experiment in a line: In vitro antiviral activity against human cytomegalovirus by yield reduction assay. It is filed as functional. The essentials:
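HCMV yield reduction assay; result given as IC90. Averages from two or four experiments, some single; highest concentration tested 100.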

The subject of another test is KB. The experiment in a line: In vitro inhibition of KB cell proliferation. The class given is functional, cell-based, Homo sapiens. The essentials: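 KB cells grown over two population doublings of untreated controls with compound; proliferation quantified by crystal violet staining and spectrophotometric reading of dye eluted from stained cells. Values are IC50s averaged from two or four experiments, some from a single experiment.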

The test system of a further test is HFF. The experiment in a line: Visual cytotoxicity scored on HFF cells at the time of HCMV plaque enumeration. It is filed as functional, cell-based, Homo sapiens. Put shortly:
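Stationary HFF cells not affected by the plaque-assay virus examined microscopically for cytotoxicity, scored at the time HCMV plaques were counted. Top concentration tested 100; averages of two or four experiments, some single.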

Test [2] relates to Human betaherpesvirus 5. The experiment in a line: In vitro antiviral activity against human cytomegalovirus by plaque method. The class given is functional, organism-based. The essentials:
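HCMV plaque reduction assay; result given as IC50 (concentration reducing plaque number by 50%). Averages from two or four experiments, some from a single experiment; highest concentration tested 100.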

A further test concerns L1210. The experiment in a line: Inhibition of L1210 murine leukemic cells proliferation in vitro. The class given is functional, cell-based, Mus musculus. The essentials: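 L1210 murine leukemia cells grown with compound; cell counts taken at 0, 48 and 96 h. Where growth rate in treated cultures fell during the run, the 48–96 h rate was used.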

Molecules are shown by their SMILES. Bounds are passed on as bounds.

This is an account of results in ChEMBL document CHEMBL1128465, “Synthesis and evaluation of certain thiosangivamycin analogs as potential inhibitors of cell proliferation and human cytomegalovirus” (J Med Chem, 1995).

In the case of `NC(=S)c1cn(C2C=CC(CO)O2)c2ncnc(N)c12` (stereo not given), the IC50 in the test on Human alphaherpesvirus 1 (Human alphaherpesvirus 1) is 14 µM; with KB (Homo sapiens, KB), 5 µM; in the test with HFF (Homo sapiens, HFF), 18 µM; in the test on Human betaherpesvirus 5 [2] (Human betaherpesvirus 5), 2.7 µM; in the test with L1210 (Mus musculus, L1210), 3 µM. In the test with Human betaherpesvirus 5 [1] (Human betaherpesvirus 5), this molecule came in with an IC90 of 5 µM.
Regarding `N=C(S)c1cn([C@@H]2O[C@H](CO)[C@@H](O)[C@@H]2N)c2ncnc(N)c12`, the half-maximal inhibitory concentration (IC50) in the test with Human alphaherpesvirus 1 (Human alphaherpesvirus 1) was 28 µM; with KB (Homo sapiens, KB), 2.5 µM; in the test on HFF (Homo sapiens, HFF) it was 73 µM; with Human betaherpesvirus 5 [2] (Human betaherpesvirus 5), 1.6 µM; with L1210 (Mus musculus, L1210), 2 µM. It took 41 µM to reach the 90% level in the test with Human betaherpesvirus 5 [1] (Human betaherpesvirus 5) (IC90).
With `NC(=S)c1cn([C@@H]2O[C@H](CO)[C@H](O)[C@H]2O)c2ncnc(N)c12`, the IC50 with Human alphaherpesvirus 1 (Human alphaherpesvirus 1) is 1.9 µM; in the test on KB (Homo sapiens, KB), 1 µM; with HFF (Homo sapiens, HFF), 0.6 µM; with Human betaherpesvirus 5 [2] (Human betaherpesvirus 5), 0.6 µM; in the test with L1210 (Mus musculus, L1210) it was 0.5 µM. Besides, in the test with Human betaherpesvirus 5 [1] (Human betaherpesvirus 5), the 90% effect level (IC90) was put at 0.4 µM.
Regarding `N#Cc1cn([C@@H]2O[C@H](CO)[C@@H](O)[C@H]2O)c2ncnc(N)c12` (stereo in doubt; 6) [TOYOCAMYCIN], in the test on Human betaherpesvirus 5 [1], the IC90 worked out at 14 µM. In the test on KB (kb), this molecule gave a half-inhibitory concentration (IC50) of 17 µM.
`N#Cc1cn(C2OC(CO)CC2O)c2ncnc(N)c12` (stereo not given): the IC50 is 2.6 µM with Human alphaherpesvirus 1 (Human alphaherpesvirus 1); 4 µM with KB (Homo sapiens, KB); 3 µM in the test with HFF (Homo sapiens, HFF); 0.4 µM in the test with Human betaherpesvirus 5 [2] (Human betaherpesvirus 5); 0.1 µM with L1210 (Mus musculus, L1210). This molecule also came in with a 90% effect concentration (IC90) in the test with Human betaherpesvirus 5 [1] (Human betaherpesvirus 5) of 1.4 µM.
Consider `NC(=S)c1cn([C@@H]2O[C@H](CO)[C@@H](O)[C@H]2O)c2ncnc(N)c12`, for which the 90% effect level in the test with Human betaherpesvirus 5 [1] (Human betaherpesvirus 5) (IC90) was put at 0.1 µM. Also, the IC50 was 0.03 µM in the test on KB (Homo sapiens, KB); 0.32 µM in the test with HFF (Homo sapiens, HFF); 0.4 µM in the test on Human betaherpesvirus 5 [2] (Human betaherpesvirus 5); 0.03 µM in the test on L1210 (Mus musculus, L1210).
With `N#Cc1cn([C@H]2C[C@H](O)[C@@H](CO)O2)c2ncnc(N)c12`, the IC50 in the test with Human alphaherpesvirus 1 (Human alphaherpesvirus 1) turned out to be 4.5 µM; with KB (Homo sapiens, KB), 25 µM; in the test with HFF (Homo sapiens, HFF), 66 µM; with Human betaherpesvirus 5 [2] (Human betaherpesvirus 5), 35 µM; in the test with L1210 (Mus musculus, L1210), 80 µM. In the test on Human betaherpesvirus 5 [1] (Human betaherpesvirus 5), this molecule registered an IC90 of 13 µM.
With `NC(=S)c1cn([C@H]2C[C@H](O)[C@@H](CO)O2)c2ncnc(N)c12`, the IC50 with Human alphaherpesvirus 1 (Human alphaherpesvirus 1) was found to be 8.2 µM; in the test with KB (Homo sapiens, KB), 7 µM; with HFF (Homo sapiens, HFF) it was 41 µM; in the test on Human betaherpesvirus 5 [2] (Human betaherpesvirus 5), 5.7 µM; in the test with L1210 (Mus musculus, L1210), 3.9 µM. This molecule registered an IC90 in the test with Human betaherpesvirus 5 [1] (Human betaherpesvirus 5) of 15 µM.
In the case of `C[C@H]1OC(n2cc(C(=N)S)c3c(N)ncnc32)[C@H](O)[C@@H]1O` (stereo not given in full), the IC50 came to 0.5 µM with KB (Homo sapiens, KB); 3.2 µM with HFF (Homo sapiens, HFF); 3.1 µM in the test with Human betaherpesvirus 5 [2] (Human betaherpesvirus 5); 3 µM in the test on L1210 (Mus musculus, L1210).
As to `N#Cc1cn(C2CCC(CO)O2)c2ncnc(N)c12` (stereo not given), the IC50 was 21 µM with Human alphaherpesvirus 1 (Human alphaherpesvirus 1); 88 µM in the test on KB (Homo sapiens, KB); > 100 µM in the test with HFF (Homo sapiens, HFF); 19 µM in the test with Human betaherpesvirus 5 [2] (Human betaherpesvirus 5). In the test with Human betaherpesvirus 5 [1] (Human betaherpesvirus 5), this molecule registered a 90% effect concentration (IC90) of 90 µM.
In the case of `Nc1nc2c(ncn2COC(CO)CO)c(=O)[nH]1` [GANCICLOVIR], in the test with Human betaherpesvirus 5 [1] (Human betaherpesvirus 5), the IC90 came to 1.8 µM. Moreover, the IC50 is > 100 µM in the test on KB (Homo sapiens, KB) and > 100 µM with HFF (Homo sapiens, HFF).
With `N#Cc1cn([C@@H]2O[C@H](CO)[C@@H](O)[C@H]2O)c2ncnc(N)c12` (stereo in doubt; 2) [TOYOCAMYCIN], the IC50 in the test with Human alphaherpesvirus 1 came to 0.4 µM; in the test on KB (kb), 0.1 µM; with HFF (hff), 0.3 µM; in the test on Human betaherpesvirus 5 [2], 0.3 µM; in the test on L1210 (l1210), 0.1 µM. In the test with Human betaherpesvirus 5 [1], this molecule gave a 90% effect concentration (IC90) of 0.3 µM.
As for `NC(=S)c1cn([C@@H]2O[C@H](CO)[C@@H](O)[C@@H]2O)c2ncnc(N)c12`, the half-maximal inhibitory concentration (IC50) is 4.7 µM with Human alphaherpesvirus 1 (Human alphaherpesvirus 1); 2 µM in the test with KB (Homo sapiens, KB); 29 µM in the test on HFF (Homo sapiens, HFF); 0.9 µM with Human betaherpesvirus 5 [2] (Human betaherpesvirus 5); 5 µM in the test with L1210 (Mus musculus, L1210). Also, it took 1.9 µM to reach the 90% level with Human betaherpesvirus 5 [1] (Human betaherpesvirus 5) (IC90).
Turning to `N#Cc1cn([C@@H]2O[C@H](CO)[C@@H](O)[C@H]2O)c2ncnc(N)c12` (stereo in doubt; A) [TOYOCAMYCIN], the IC50 worked out at 0.03 µM in the test on HFF (hff) and 0.1 µM in the test on Human betaherpesvirus 5 [2].
As to `NC(=S)c1cn(C2CCC(CO)O2)c2ncnc(N)c12` (stereo not given), the IC50 in the test on Human alphaherpesvirus 1 (Human alphaherpesvirus 1) stood at 6 µM; with KB (Homo sapiens, KB), 11 µM; with HFF (Homo sapiens, HFF), 29 µM; in the test with Human betaherpesvirus 5 [2] (Human betaherpesvirus 5), 2.5 µM; in the test with L1210 (Mus musculus, L1210), 24 µM. In the test with Human betaherpesvirus 5 [1] (Human betaherpesvirus 5), this molecule registered an IC90 of 12 µM.
For `N#Cc1cn(C2C=CC(CO)O2)c2ncnc(N)c12` (stereo not given), the IC50 in the test on Human alphaherpesvirus 1 (Human alphaherpesvirus 1) is 41 µM; in the test on KB (Homo sapiens, KB), 176 µM; in the test with HFF (Homo sapiens, HFF), > 100 µM; with Human betaherpesvirus 5 [2] (Human betaherpesvirus 5) it was 5.1 µM. The IC90 in the test on Human betaherpesvirus 5 [1] (Human betaherpesvirus 5) was > 100 µM.
`NC(=S)c1cn(C2OC(CO)CC2O)c2ncnc(N)c12` (stereo not given): the half-inhibitory concentration (IC50) in the test with Human alphaherpesvirus 1 (Human alphaherpesvirus 1) worked out at 58 µM; with KB (Homo sapiens, KB), 3 µM; in the test on HFF (Homo sapiens, HFF), 2.1 µM; with Human betaherpesvirus 5 [2] (Human betaherpesvirus 5), 0.5 µM; with L1210 (Mus musculus, L1210) it was 0.6 µM. In the test on Human betaherpesvirus 5 [1] (Human betaherpesvirus 5), this molecule yielded an IC90 of 3 µM.
As to `N#Cc1cn([C@@H]2O[C@H](CO)[C@@H](O)[C@@H]2N)c2ncnc(N)c12`, the IC50 with Human alphaherpesvirus 1 (Human alphaherpesvirus 1) was 320 µM; with HFF (Homo sapiens, HFF), > 100 µM; in the test with L1210 (Mus musculus, L1210), 100 µM. This molecule displayed an IC90 with Human betaherpesvirus 5 [1] (Human betaherpesvirus 5) of 110 µM.

For orientation: IC50 means the concentration needed to halve the response being measured. A lower IC50 goes with greater potency. As a reminder, the IC90 is the concentration needed for an effect of 90%. Low readings indicate an effect from little substance, high ones a need for much substance.
